In ChEMBL document CHEMBL1123454, “New alpha-methylene gamma-lactone derivatives of substituted nucleic acid bases as potential anticancer agents” (1986) one finds Average survival days, T/C and EC50 data, which are given here for 11 molecules.

Molecules are shown by their SMILES. ≈ marks a conversion by molar mass, not a printed value.

Assay [1] has as its system Mus musculus. Description: Average survival days was measured by administrating the compound to Ehrlich ascites carcinoma(EAC) in swiss mice at 12 mg/kg dose. In kind it is functional. The gist of the method:
(§1)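 Swiss male mice (18–20 g) inoculated ip on day 0 with 1×10^6 EAC cells diluted in normal saline. Daily ip treatment began 24 h later for 7 days, compound homogenized in saline with 2% Tween-80, dose volume ≤0.01 mL/g; vehicle controls. Six mice per dose, one control group per six groups. Deaths counted daily; median survival times, T/C.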

Assay [2] has as its system Mus musculus. Description: Compound was tested in vivo for antitumor activity at 12 mg/kg dose. In kind it is functional. The gist of the method: (§2)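 Swiss male mice (18–20 g) inoculated ip on day 0 with 1×10^6 Ehrlich ascites carcinoma cells in 0.2 mL saline. Starting 24 h later, ip dosing once daily for 7 days; compound homogenized in saline with 2% Tween-80, at most 0.01 mL/g. Controls received vehicle alone. Six mice per dose, one control group per six groups. Deaths counted daily; median survival times expressed as T/C.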

For assay [3], the system named is Mus musculus. Description: Compound was tested in vivo for antitumor activity at 25 mg/kg dose. In kind it is functional. The gist of the method: as §2
Assay [4] relates to Mus musculus. The assay can be described thus: Average survival days was measured by administrating the compound to Ehrlich ascites carcinoma (EAC) in swiss mice at 25 mg/kg dose. In kind it is functional. The gist of the method: as §1
The test system of another assay is PS. Description: In vitro concentration required to reduce the growth rate of PS cells in culture by 50%. As to conditions: Mus musculus, read-out: ED50 (the source's name).
A short description of assay [5]: In vitro concentration required to reduce the growth rate of KB cells in culture by 50%. It is filed as functional. As to conditions: Homo sapiens, read-out: ED50 (the source's name). The essentials:
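Cytotoxicity screened at the National Cancer Institute by its standard protocol against murine P-388 lymphocytic leukemia (PS) and human nasopharyngeal carcinoma KB cells in culture. ED50 (μg/mL) is the concentration that halves the growth rate relative to control cultures.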

Assay [6] deals with Mus musculus. The assay can be described thus: Average survival days was measured by administrating the compound to Ehrlich ascites carcinoma (EAC) in swiss mice at 12 mg/kg dose. It is filed as functional. The gist of the method:
as §1

For the molecule `C=C1CC(CC)(CCn2cc(F)c(=O)[nH]c2=O)OC1=O` (stereo not given), the Average survival days with Mus musculus [1] came out at 23; with Mus musculus [4] it was 19.5. In addition, the values for the T/C with Mus musculus [2] and in the assay on Mus musculus [3] were 148 and 126, respectively.

With `C=C1CC(CC)(CCn2cc(C)c(=O)[nH]c2=O)OC1=O` (stereo not given), the Average survival days with Mus musculus [1] was 24.5; in the assay with Mus musculus [4], 25.5. Moreover, the results for the T/C with Mus musculus [2] and with Mus musculus [3] were 163 and 170, respectively.

`C=C1CC(CC)(CCn2cnc3c(S)ncnc32)OC1=O` (stereo not given): the values for the Average survival days with Mus musculus [1] and in the assay on Mus musculus [4] were 18 and 17.5, respectively. Also, the T/C in the assay with Mus musculus [2] is 116; with Mus musculus [3] it was 113.

Take `C=C1CC(C)(Cn2cnc3c(Cl)ncnc32)OC1=O` (stereo not given): the Average survival days is on record as 20 in the assay with Mus musculus [1] and 24 in the assay on Mus musculus [4]. Moreover, the T/C in the assay with Mus musculus [2] is 133; in the assay with Mus musculus [3] it was 160. Also, the EC50 in the assay with PS came to 0.17 µg/mL (≈ 0.61 µM); in assay [5], 1.5 µg/mL (≈ 5.38 µM).

In the case of `C=C1CC(CC)(CCn2ccc(=O)[nH]c2=O)OC1=O` (stereo not given), the T/C came out at 129 in the assay on Mus musculus [2] and 126 with Mus musculus [3]. For the same molecule, the EC50 is 0.35 µg/mL (≈ 1.32 µM) in the assay on PS and 2.8 µg/mL (≈ 10.6 µM) in assay [5]. Further, the Average survival days amounted to 20 in the assay on Mus musculus [6] and 19.5 with Mus musculus [4].

Regarding `C=C1CC(C)(Cn2cnc3c(S)ncnc32)OC1=O` (stereo not given), the Average survival days in the assay with Mus musculus [1] stood at 16; in the assay on Mus musculus [4] it was 18.5. For the same molecule, the T/C with Mus musculus [2] is 107; in the assay on Mus musculus [3], 123. Further, the EC50 (in the assay with PS; in assay [5]) was over 10 µg/mL in each case.

On to `C=C1CC(C)(Cn2cnc3c(O)ncnc32)OC1=O` (stereo not given), for which the Average survival days in the assay on Mus musculus [1] is recorded as 16; in the assay with Mus musculus [4] it was 16.5. Moreover, the T/C in the assay with Mus musculus [2] was found to be 107; in the assay on Mus musculus [3] it was 110.

In the case of `C=C1CC(CC)(CCn2cnc3c(Cl)ncnc32)OC1=O` (stereo not given), the Average survival days was 19.5 in the assay with Mus musculus [1] and 25 in the assay on Mus musculus [4]. Also, the T/C in the assay on Mus musculus [2] was found to be 126; in the assay with Mus musculus [3] it was 161. Also, the results for the EC50 (in the assay on PS; in assay [5]) were 0.25 µg/mL (≈ 0.815 µM) and 2.6 µg/mL (≈ 8.48 µM), respectively.

`C=C1CC(CC)(CCn2cc(F)c(=O)n(CCC3(CC)CC(=C)C(=O)O3)c2=O)OC1=O` (stereo not given): the figures for the Average survival days with Mus musculus [1] and with Mus musculus [4] were 23.5 and 21, respectively. Moreover, the T/C amounted to 138 in the assay with Mus musculus [2] and 123 in the assay with Mus musculus [3].

Take `C=C1CC(CC)(CCn2cnc3c(O)ncnc32)OC1=O` (stereo not given): the Average survival days with Mus musculus [1] is 17.5; in the assay with Mus musculus [4] it was 17. The T/C with Mus musculus [2] was 113; in the assay on Mus musculus [3], 109.

The molecule `O=c1[nH]cc(F)c(=O)[nH]1` [FLUOROURACIL] yielded a T/C in the assay on Mus musculus [3] of 220. Also, the Average survival days in the assay on Mus musculus [4] turned out to be 33.
